Measured values as given in ChEMBL document CHEMBL1828506, “New fluorine-containing hydrazones active against MDR-tuberculosis” (Eur J Med Chem, 2011).
Values after ≈ are worked out from the molar mass of the structure shown.

Legend:
[1] = test system: Mycobacterium tuberculosis; assay: Antimycobacterial activity against Mycobacterium tuberculosis H37Rv ATCC 27294 after 28 days by colony forming unit determination; type: functional; conditions: H37Rv ATCC 27294, 672 h
How it was run: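 Compounds added to Sula liquid medium as DMSO solutions (DMSO at most 2%), incubated at 37 °C for 28 days. MIC is the lowest concentration giving visible growth inhibition. Activity was confirmed by CFU counts after subculture onto drug-free Löwenstein-Jensen solid medium.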

Mycobacterium kansasii [2] = assay: Antimycobacterial activity against Mycobacterium kansasii CNTC My 235/80 after 14 days; type: functional; conditions: CNTC My 235/80, 336 h
Mycobacterium avium [3] = assay: Antimycobacterial activity against Mycobacterium avium CNTC 330/88 after 14 days; type: functional; conditions: CNTC 330/88, 336 h
Mycobacterium kansasii [4] = assay: Antimycobacterial activity against Mycobacterium kansasii CNTC 6509/96 after 21 days; type: functional; conditions: CNTC 6509/96, 504 h
Mycobacterium avium [5] = assay: Antimycobacterial activity against Mycobacterium avium CNTC 330/88 after 21 days; type: functional; conditions: CNTC 330/88, 504 h
Mycobacterium kansasii [6] = assay: Antimycobacterial activity against Mycobacterium kansasii CNTC My 235/80 after 21 days; type: functional; conditions: CNTC My 235/80, 504 h
Mycobacterium kansasii [7] = assay: Antimycobacterial activity against Mycobacterium kansasii CNTC 6509/96 after 7 days; type: functional; conditions: CNTC 6509/96, 168 h
Mycobacterium kansasii [8] = assay: Antimycobacterial activity against Mycobacterium kansasii CNTC My 235/80 after 7 days; type: functional; conditions: CNTC My 235/80, 168 h
Mycobacterium kansasii [9] = assay: Antimycobacterial activity against Mycobacterium kansasii CNTC 6509/96 after 14 days; type: functional; conditions: CNTC 6509/96, 336 h
PBMC = assay: Cytotoxicity against human PBMC measured after overnight incubation by MTT assay; type: cell-based
How it was run: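 Freshly prepared human PBMC in phenol-red-free RPMI-1640 with 10% FCS, 2 mM L-glutamine and gentamycin, 2.0 × 10⁵ cells per well. After 24 h at 37 °C, overnight compound exposure in serum-free medium. MTT for 4 h, formazan in DMSO, OD540 minus OD620. % cytotoxicity versus controls; IC50 from dose-response curves. Two independent experiments.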

[10] = Selectivity index, ratio of IC50 for human HepG2 cells to MIC for Mycobacterium tuberculosis H37Rv ATCC 27294; type: functional
HepG2 = assay: Cytotoxicity against human HepG2 cells measured after overnight incubation by MTT assay; type: cell-based
How it was run: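 HepG2 cells in phenol-red-free RPMI-1640 with 10% FCS, 2 mM L-glutamine and gentamycin, seeded at 5 × 10³ per well. After 24 h at 37 °C, cells were exposed overnight to compound in serum-free medium. MTT (2 mg/mL) for 4 h, formazan dissolved in DMSO, read as OD540 minus OD620. % cytotoxicity versus untreated controls; IC50 taken from dose-response curves. Two independent experiments, 4–8 parallel measurements.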

[11] = Hydrolytic stability of the compound in aqueous buffer assessed as half life at pH 3 after 48 hrs by HPLC analysis; type: physicochemical
How it was run: (§1)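 Compound added from DMSO stock to 100 mM buffer (phosphate at pH 3 and 7.4, acetate at pH 5), final 3 nmol/mL. Sampled at set times up to 48 h, in triplicate. Parent compound and ciprofloxacin/formylciprofloxacin quantified by isocratic RP-18 HPLC with fluorescence detection (276/442 nm). Half-life given with 95% confidence intervals.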

[12] = Metabolic stability in rat plasma assessed as parent compound remaining after 48 hrs by HPLC analysis; type: ADME, cell-free; conditions: read-out: Stability
How it was run: (§2)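 Compound spiked into rat plasma from DMSO stock, final 3 nmol/mL. 100 µL aliquots taken at set times and precipitated with an equal volume of acetonitrile. Gradient RP-18 HPLC (phosphate pH 2.0/acetonitrile) with fluorescence detection. Six runs: three to 48 h and three extended to 96 h. Result expressed as % parent compound remaining.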

[13] = Hydrolytic stability of the compound in aqueous buffer at pH 7.4 after 48 hrs by HPLC analysis; type: physicochemical; conditions: pH 7.4, 48 h; how it was run: as §1
[14] = Hydrolytic stability of the compound in aqueous buffer assessed as half life at pH 5 after 48 hrs by HPLC analysis; type: physicochemical; how it was run: as §1
[15] = Metabolic stability in rat plasma assessed as parent compound remaining after 96 hrs by HPLC analysis; type: ADME, cell-free; conditions: read-out: Stability; how it was run: as §2

SMILES | MIC [1] [µg/mL] | MIC (Mycobacterium kansasii [2]) [µM] | MIC (Mycobacterium avium [3]) [µM] | MIC (Mycobacterium kansasii [4]) [µM] | MIC (Mycobacterium avium [5]) [µM] | MIC (Mycobacterium kansasii [6]) [µM] | MIC (Mycobacterium kansasii [7]) [µM] | MIC (Mycobacterium kansasii [8]) [µM] | MIC (Mycobacterium kansasii [9]) [µM] | IC50 (PBMC) [µM] | Selectivity Index [10] | IC50 (HepG2) [µM] | half-life [11] [h] | remaining at 48 h [12] [%] | Stability [13] | half-life [14] [h] | remaining at 96 h [15] [%]
O=C(N/N=C/Nc1ccc(C(=O)O)c(O)c1)c1ccc(C(F)(F)F)cc1 | 4 (≈ 10.9 µM) | 125 (≈ 45.9 µg/mL) | 32 (≈ 11.8 µg/mL) | 125 (≈ 45.9 µg/mL) | 125 (≈ 45.9 µg/mL) | 250 (≈ 91.8 µg/mL) | 62.5 (≈ 23 µg/mL) | 62.5 (≈ 23 µg/mL) | 62.5 (≈ 23 µg/mL) | – | – | – | – | – | – | – | –
O=C(N/N=C/Nc1ccc(C(=O)O)c(O)c1)c1cccc(C(F)(F)F)c1 | 4 (≈ 10.9 µM) | 125 (≈ 45.9 µg/mL) | 250 (≈ 91.8 µg/mL) | 62.5 (≈ 23 µg/mL) | 500 (≈ 184 µg/mL) | 125 (≈ 45.9 µg/mL) | 62.5 (≈ 23 µg/mL) | 32 (≈ 11.8 µg/mL) | 62.5 (≈ 23 µg/mL) | – | – | – | – | – | – | – | –
O=C(N/N=C/Nc1ccc(C(=O)O)c(O)c1)c1ccc(F)cc1 | 4 (≈ 12.6 µM) | 62.5 (≈ 19.8 µg/mL) | 32 (≈ 10.2 µg/mL) | 32 (≈ 10.2 µg/mL) | 125 (≈ 39.7 µg/mL) | 62.5 (≈ 19.8 µg/mL) | 32 (≈ 10.2 µg/mL) | 32 (≈ 10.2 µg/mL) | 32 (≈ 10.2 µg/mL) | – | – | – | – | – | – | – | –
O=C(N/N=C/Nc1ccc(C(=O)O)c(O)c1)c1cccc(F)c1 | 2 (≈ 6.3 µM) | 62.5 (≈ 19.8 µg/mL) | 32 (≈ 10.2 µg/mL) | 32 (≈ 10.2 µg/mL) | 62.5 (≈ 19.8 µg/mL) | 62.5 (≈ 19.8 µg/mL) | 32 (≈ 10.2 µg/mL) | 32 (≈ 10.2 µg/mL) | 32 (≈ 10.2 µg/mL) | 934 | 148.25 | 934 | – | – | – | – | –
O=C(O)c1ccc(N/C=N/NC(=O)c2ccccc2F)cc1O | 2 (≈ 6.3 µM) | 32 (≈ 10.2 µg/mL) | 32 (≈ 10.2 µg/mL) | 62.5 (≈ 19.8 µg/mL) | 62.5 (≈ 19.8 µg/mL) | 62.5 (≈ 19.8 µg/mL) | 32 (≈ 10.2 µg/mL) | 32 (≈ 10.2 µg/mL) | 62.5 (≈ 19.8 µg/mL) | 1210 | 192.06 | 1210 | – | – | – | – | –
O=C(N/N=C/N1CCN(c2cc3c(cc2F)c(=O)c(C(=O)O)cn3C2CC2)CC1)c1ccc(C(F)(F)F)cc1 | 1 (≈ 1.83 µM) | 2 (≈ 1.09 µg/mL) | 32 (≈ 17.5 µg/mL) | 2 (≈ 1.09 µg/mL) | 62.5 (≈ 34.1 µg/mL) | 4 (≈ 2.18 µg/mL) | 1 (≈ 0.545 µg/mL) | 2 (≈ 1.09 µg/mL) | 1 (≈ 0.545 µg/mL) | 347 | 189.21 | 347 | – | – | – | – | –
O=C(N/N=C/N1CCN(c2cc3c(cc2F)c(=O)c(C(=O)O)cn3C2CC2)CC1)c1cccc(C(F)(F)F)c1 | 2 (≈ 3.67 µM) | 2 (≈ 1.09 µg/mL) | 250 (≈ 136 µg/mL) | 2 (≈ 1.09 µg/mL) | 250 (≈ 136 µg/mL) | 4 (≈ 2.18 µg/mL) | 1 (≈ 0.545 µg/mL) | 2 (≈ 1.09 µg/mL) | 1 (≈ 0.545 µg/mL) | > 322 | 87.79 | > 322 | – | – | – | – | –
O=C(N/N=C/N1CCN(c2cc3c(cc2F)c(=O)c(C(=O)O)cn3C2CC2)CC1)c1ccc(F)cc1 | 1 (≈ 2.02 µM) | 4 (≈ 1.98 µg/mL) | 62.5 (≈ 31 µg/mL) | 16 (≈ 7.93 µg/mL) | 125 (≈ 61.9 µg/mL) | 8 (≈ 3.96 µg/mL) | 8 (≈ 3.96 µg/mL) | 4 (≈ 1.98 µg/mL) | 8 (≈ 3.96 µg/mL) | > 763 | 634.29 | > 1280 | 2.9 | 87 | Stable | 11.8 | 82
O=C(N/N=C/N1CCN(c2cc3c(cc2F)c(=O)c(C(=O)O)cn3C2CC2)CC1)c1cccc(F)c1 | 1 (≈ 2.02 µM) | 4 (≈ 1.98 µg/mL) | 125 (≈ 61.9 µg/mL) | 4 (≈ 1.98 µg/mL) | 250 (≈ 124 µg/mL) | 8 (≈ 3.96 µg/mL) | 4 (≈ 1.98 µg/mL) | 4 (≈ 1.98 µg/mL) | 4 (≈ 1.98 µg/mL) | > 305 | 402.38 | > 812 | – | – | – | – | –
